Measurements from ChEMBL document CHEMBL2429865, “Withaferin A, a steroidal lactone from Withania somnifera, induces mitotic catastrophe and growth arrest in prostate cancer cells” (2013).
Calls of active or inactive are those of the source. The rule behind the calls is not given here.

Columns and labels:
PC-3 [1] = assay: Effect on 14-3-3 protein expression in human PC3 cells at IC50 after 12 to 48 hrs by Western blotting analysis; format: functional, cell-based
PC-3 [2] = assay: Mitotic arrest in human PC3 cells assessed as distorted spindles and curving microtubule array by DAPI staining-based confocal microscopic analysis; format: functional, cell-based
Summary of the method: (§1)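 PC-3 cells on coverslips are grown to 60% confluence and treated for 24 h. They are fixed in 4% paraformaldehyde for 20 min at room temperature, permeabilized with 0.2% Triton X-100 for 20 min, and immunostained for pH3 (Ser10), Aurora B or α-tubulin with Alexa Fluor secondaries, rhodamine-phalloidin and DAPI. Imaging is by laser scanning confocal microscopy.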

PC-3 [3] = assay: Upregulation of p21 protein expression in human PC3 cells at IC50 after 12 to 48 hrs by Western blotting analysis; format: functional, cell-based
PC-3 [4] = assay: Downregulation of cyclin A2 protein expression in human PC3 cells at IC50 after 12 to 48 hrs by Western blotting analysis; format: functional, cell-based
PC-3 [5] = assay: Downregulation of cyclin B1 protein expression in human PC3 cells at IC50 after 12 to 48 hrs by Western blotting analysis; format: functional, cell-based
[6] = biological target: T1, M-phase inducer phosphatase 3 (Homo sapiens) (UniProt P30307); assay: Reduction in CDC25C phosphorylation at Ser216 in human PC3 cells at 1 uM after 12 to 24 hrs by Western blotting analysis; format: cell-based; conditions: PC-3
T1 sequence (whole entry): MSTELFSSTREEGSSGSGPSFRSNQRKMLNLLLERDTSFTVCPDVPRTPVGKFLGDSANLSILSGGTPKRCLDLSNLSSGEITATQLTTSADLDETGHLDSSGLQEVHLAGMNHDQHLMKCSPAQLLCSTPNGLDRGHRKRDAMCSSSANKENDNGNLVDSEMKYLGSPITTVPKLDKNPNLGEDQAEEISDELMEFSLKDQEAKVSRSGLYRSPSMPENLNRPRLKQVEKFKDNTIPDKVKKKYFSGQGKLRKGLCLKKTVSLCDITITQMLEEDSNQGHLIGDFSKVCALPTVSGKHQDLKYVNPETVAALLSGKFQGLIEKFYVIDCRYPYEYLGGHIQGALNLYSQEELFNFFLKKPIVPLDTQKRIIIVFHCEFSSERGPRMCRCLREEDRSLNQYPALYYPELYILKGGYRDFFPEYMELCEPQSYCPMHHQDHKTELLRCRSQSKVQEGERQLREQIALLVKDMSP
Summary of the method: (§2)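 PC-3 cells are treated with 1 μM for various times. Lysates are made in M-PER buffer with protease inhibitor cocktail, and 25 μg protein is immunoblotted for pWee1 (Ser642), Wee1, pCdc2 (Tyr15), Cdc25C (Ser216) and Myt-1, with β-actin as loading control.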

[7] = biological target: Wee1-like protein kinase (Homo sapiens) (UniProt P30291); assay: Induction of Wee1 phosphorylation at Ser642 in human PC3 cells at 1 uM after 12 to 24 hrs by Western blotting analysis; format: cell-based; conditions: PC-3; summary of the method: as §2
Sequence of Wee1-like protein kinase (Homo sapiens) (P30291 whole entry, looked up): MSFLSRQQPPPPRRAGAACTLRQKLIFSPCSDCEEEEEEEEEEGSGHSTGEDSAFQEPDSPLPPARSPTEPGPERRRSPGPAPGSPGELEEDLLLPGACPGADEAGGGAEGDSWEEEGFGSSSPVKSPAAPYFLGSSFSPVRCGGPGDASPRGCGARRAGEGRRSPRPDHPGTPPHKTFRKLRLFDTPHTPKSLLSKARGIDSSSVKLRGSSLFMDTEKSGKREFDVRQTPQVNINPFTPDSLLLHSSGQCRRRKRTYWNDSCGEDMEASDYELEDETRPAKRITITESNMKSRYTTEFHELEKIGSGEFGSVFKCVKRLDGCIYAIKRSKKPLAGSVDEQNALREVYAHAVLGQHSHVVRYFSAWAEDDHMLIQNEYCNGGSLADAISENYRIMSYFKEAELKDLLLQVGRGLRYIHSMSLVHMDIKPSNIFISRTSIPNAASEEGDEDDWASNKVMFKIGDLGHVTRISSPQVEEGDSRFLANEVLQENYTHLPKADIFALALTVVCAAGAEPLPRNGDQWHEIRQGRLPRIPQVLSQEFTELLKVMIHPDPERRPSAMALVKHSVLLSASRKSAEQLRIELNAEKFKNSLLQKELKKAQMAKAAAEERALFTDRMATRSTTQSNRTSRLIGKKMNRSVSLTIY

[8] = biological target: Cyclin-dependent kinase 1 (Homo sapiens) (UniProt P06493); assay: Reduction in CDC2 phosphorylation at Tyr15 in human PC3 cells at 1 uM after 12 to 24 hrs by Western blotting analysis; format: cell-based; conditions: PC-3; summary of the method: as §2
Sequence of Cyclin-dependent kinase 1 (Homo sapiens) (P06493 whole entry, looked up): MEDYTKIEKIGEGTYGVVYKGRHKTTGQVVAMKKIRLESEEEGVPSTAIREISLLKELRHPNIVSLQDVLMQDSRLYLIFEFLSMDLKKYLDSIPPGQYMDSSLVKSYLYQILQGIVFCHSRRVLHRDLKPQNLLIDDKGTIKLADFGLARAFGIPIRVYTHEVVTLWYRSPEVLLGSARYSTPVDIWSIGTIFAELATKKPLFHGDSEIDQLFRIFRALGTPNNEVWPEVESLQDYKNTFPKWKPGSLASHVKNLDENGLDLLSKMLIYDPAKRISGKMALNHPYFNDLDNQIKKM

PC-3 [9] = assay: Downregulation of Myt-1 protein expression in human PC3 cells at 1 uM after 12 to 48 hrs by Western blotting analysis; format: functional, cell-based; summary of the method: as §2
PC-3 [10] = assay: Upregulation of p21 mRNA expression in human PC3 cells at IC50 after 12 to 48 hrs by SYBR green staining-based RT-PCR analysis; format: functional, cell-based
PC-3 [11] = assay: Cell cycle arrest in human PC3 cells assessed as accumulation at G2/M phase at 1 uM after 8 hrs by propidium iodide staining-based flow cytometry; format: functional
[12] = biological target: Cyclin-dependent kinase 1 (Homo sapiens) (UniProt P06493); assay: Reduction in CDC2 phosphorylation at Tyr15 in human PC3 cell cytoplasm at 1 uM after 24 hrs by immunofluorescence assay; conditions: PC-3
Summary of the method: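 PC-3 cells on coverslips at 60% confluence are treated with drug or DMSO for 24 h. They are fixed in 4% paraformaldehyde, permeabilized with 0.2% Triton X-100, and immunostained for pCdc2 (Tyr15) with Alexa Fluor secondary and DAPI counterstain. Images are taken by fluorescence/confocal microscopy.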

[13] = biological target: Tubulin alpha (Homo sapiens) (UniProt P0DPH7+P68366+Q71U36+P68363+Q9BQE3+Q6PEY2+A6NHL2+Q9NY65); assay: Inhibition of tubulin-alpha (unknown origin) polymerization by fluorescence-based assay; format: protein assay; conditions: TDE = time-dependent effect
PC-3 [14] = assay: Downregulation of cyclin E2 protein expression in human PC3 cells at IC50 after 12 to 48 hrs by Western blotting analysis; format: functional, cell-based
DU-145 [15] = assay: Induction of cell cycle arrest in human DU145 cells assessed as accumulation at G2/M phase at 1 uM after 24 hrs by propidium iodide staining-based flow cytometry (reference value: 22%); format: functional
PC-3 [16] = assay: Mitotic arrest in human PC3 cells assessed as accumulation of phosphorylated histone H3 in nucleus by DAPI staining-based confocal microscopic analysis; format: functional, cell-based; summary of the method: as §1
[17] = biological target: T2, Serine/threonine-protein kinase Chk1 (Homo sapiens) (UniProt O14757); assay: Reduction in CHK1 phosphorylation at Ser345 in human PC3 cells at IC50 after 12 to 48 hrs by Western blotting analysis; format: cell-based; conditions: PC-3
T2 sequence (whole entry): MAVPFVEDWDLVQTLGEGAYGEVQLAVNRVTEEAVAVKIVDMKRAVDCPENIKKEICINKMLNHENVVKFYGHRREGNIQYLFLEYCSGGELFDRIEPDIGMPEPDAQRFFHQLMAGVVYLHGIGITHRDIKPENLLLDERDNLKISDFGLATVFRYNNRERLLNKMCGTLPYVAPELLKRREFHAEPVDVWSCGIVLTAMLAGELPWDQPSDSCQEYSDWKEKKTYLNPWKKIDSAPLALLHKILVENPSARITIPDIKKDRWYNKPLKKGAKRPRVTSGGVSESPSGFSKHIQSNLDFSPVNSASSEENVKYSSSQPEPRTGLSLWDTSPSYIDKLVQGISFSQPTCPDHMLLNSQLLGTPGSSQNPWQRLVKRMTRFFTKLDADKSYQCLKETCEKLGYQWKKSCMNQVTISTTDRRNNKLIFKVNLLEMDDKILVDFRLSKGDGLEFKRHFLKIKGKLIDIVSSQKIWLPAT

DU-145 [18] = assay: Cell cycle arrest in human DU145 cells assessed as accumulation at G2/M phase at 1 uM after 8 hrs by propidium iodide staining-based flow cytometry; format: functional
[19] = biological target: Cyclin-dependent kinase 1/cyclin B1 (Homo sapiens) (UniProt P06493+P14635); assay: Activation of Cdc2/cyclin B in human PC3 cells; format: cell-based; conditions: PC-3
Sequence of Cyclin-dependent kinase 1/cyclin B1 (Homo sapiens) (P06493 whole entry, looked up): as the sequence (P06493 whole entry, looked up) above
Sequence of Cyclin-dependent kinase 1/cyclin B1 (Homo sapiens) (P14635 whole entry, looked up): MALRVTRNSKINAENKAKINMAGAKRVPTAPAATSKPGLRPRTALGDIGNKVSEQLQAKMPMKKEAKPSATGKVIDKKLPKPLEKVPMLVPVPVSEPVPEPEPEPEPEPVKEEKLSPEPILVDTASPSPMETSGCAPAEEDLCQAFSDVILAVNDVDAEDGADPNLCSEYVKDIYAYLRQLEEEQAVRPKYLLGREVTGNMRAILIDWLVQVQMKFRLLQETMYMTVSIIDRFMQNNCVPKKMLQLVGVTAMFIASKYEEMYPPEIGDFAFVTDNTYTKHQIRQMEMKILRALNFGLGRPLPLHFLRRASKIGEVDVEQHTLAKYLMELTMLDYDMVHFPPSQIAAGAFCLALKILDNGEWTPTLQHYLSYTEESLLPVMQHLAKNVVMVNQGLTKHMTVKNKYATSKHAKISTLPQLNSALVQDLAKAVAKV
Summary of the method: (§3)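 Lysates of vehicle- or drug-treated PC-3 cells are diluted in kinase buffer and added to wells precoated with recombinant Cdc25C substrate. Phosphorylation is started with Mg2+ and ATP. Phospho-Cdc25C Ser216 is detected with an HRP-conjugated antibody and TMB colour with stop reagent. The Cdc2-cyclin B1 line uses a parallel kit of the same format.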

PC-3 [20] = assay: Growth inhibition of human PC3 cells assessed as loss of cell viability after 24 hrs by trypan blue exclusion assay; format: functional, cell-based
Summary of the method: (§4)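 PC-3 (DMEM) and DU-145 (RPMI-1640) cells, with 10% heat-inactivated FBS, are seeded at 3×10⁵ cells/well, cultured 24 h, then exposed to 0.5, 1, 2, 3 and 4 μM for 24 h at 37°C, 5% CO₂. DMSO is ≤0.002%. Viable cells are counted by trypan blue exclusion on a hemocytometer and expressed as % of DMSO control. IC50 is calculated. Mean ± SEM of three independent experiments.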

[21] = biological target: Aurora kinase B (Homo sapiens) (UniProt Q96GD4); assay: Induction of Aurora B-mediated histone H3 phosphorylation at Ser10 in human PC3 cells after 12 to 48 hrs by Western blotting analysis; format: cell-based; conditions: PC-3
Sequence of Aurora kinase B (Homo sapiens) (Q96GD4 whole entry): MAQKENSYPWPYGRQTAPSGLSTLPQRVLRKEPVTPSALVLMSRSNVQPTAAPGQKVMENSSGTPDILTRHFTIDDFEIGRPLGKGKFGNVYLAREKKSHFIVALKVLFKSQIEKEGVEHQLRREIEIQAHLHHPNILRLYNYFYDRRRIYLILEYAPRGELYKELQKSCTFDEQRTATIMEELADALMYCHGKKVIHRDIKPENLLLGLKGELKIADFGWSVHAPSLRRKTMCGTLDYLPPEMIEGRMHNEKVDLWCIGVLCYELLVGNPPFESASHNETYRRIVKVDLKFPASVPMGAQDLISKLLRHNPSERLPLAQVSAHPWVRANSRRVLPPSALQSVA

PC-3 [22] = assay: Mitotic arrest in human PC3 cells assessed as punctate distribution of Aurora B in centromeric region of chromosomes by DAPI staining-based confocal microscopic analysis; format: functional, cell-based; summary of the method: as §1
[23] = biological target: Serine/threonine-protein kinase Chk2 (Homo sapiens) (UniProt O96017); assay: Reduction in CHK2 phosphorylation at Thr68 in human PC3 cells at IC50 after 12 to 48 hrs by Western blotting analysis; format: cell-based; conditions: PC-3
Sequence of Serine/threonine-protein kinase Chk2 (Homo sapiens) (O96017 whole entry): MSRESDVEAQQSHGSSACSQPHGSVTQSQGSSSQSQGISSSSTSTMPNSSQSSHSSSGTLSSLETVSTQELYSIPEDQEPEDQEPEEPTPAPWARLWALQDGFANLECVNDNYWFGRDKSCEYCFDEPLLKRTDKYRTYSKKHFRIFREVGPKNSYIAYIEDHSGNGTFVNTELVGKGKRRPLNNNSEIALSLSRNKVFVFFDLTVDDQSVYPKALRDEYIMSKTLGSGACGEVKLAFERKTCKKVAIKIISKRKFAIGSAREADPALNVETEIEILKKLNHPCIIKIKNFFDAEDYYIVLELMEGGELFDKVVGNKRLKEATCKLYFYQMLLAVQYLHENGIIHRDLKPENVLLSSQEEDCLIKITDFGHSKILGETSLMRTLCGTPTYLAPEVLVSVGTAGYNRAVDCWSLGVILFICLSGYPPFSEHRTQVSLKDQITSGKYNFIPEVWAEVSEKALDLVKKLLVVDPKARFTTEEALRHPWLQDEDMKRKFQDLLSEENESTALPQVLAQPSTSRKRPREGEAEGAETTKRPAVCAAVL

PC-3 [24] = assay: Mitotic arrest in human PC3 cells assessed as defect in depolymerization of tubulin-alpha by DAPI staining-based confocal microscopic analysis; format: functional, cell-based; summary of the method: as §1
PC-3 [25] = assay: Induction of cell cycle arrest in human PC3 cells assessed as accumulation at G2/M phase at 1 uM after 48 hrs by propidium iodide staining-based flow cytometry (reference value: 25.3%); format: functional
PC-3 [26] = assay: Upregulation of Aurora B protein expression in human PC3 cells at IC50 after 12 to 48 hrs by Western blotting analysis; format: functional, cell-based
PC-3 [27] = assay: Induction of cell cycle arrest in human PC3 cells assessed as accumulation at G2/M phase at 1 uM after 24 hrs by propidium iodide staining-based flow cytometry (reference value: 28.3%); format: functional
DU-145 [28] = assay: Induction of cell cycle arrest in human DU145 cells assessed as accumulation at G2/M phase at 1 uM after 48 hrs by propidium iodide staining-based flow cytometry (reference value: 22%); format: functional
DU-145 [29] = assay: Growth inhibition of human DU145 cells assessed as loss of cell viability after 24 hrs by trypan blue exclusion assay; format: functional, cell-based; summary of the method: as §4
[30] = biological target: T2, Serine/threonine-protein kinase Chk1 (Homo sapiens); assay: Activation of Chk1 in human PC3 cells assessed as phosphorylation of CDC25C at Ser216; format: cell-based; conditions: PC-3; summary of the method: as §3

Activity [6]: Active
Activity [7]: Active
Activity [8]: Active
Activity [12]: Active
inhibition [13]: tde
Activity [17]: Active
Activity [19]: inactive
Activity [21]: Active
Activity [23]: Active
Activity [30]: inactive
SMILES: CC1=C(CO)C(=O)O[C@@H]([C@@H](C)[C@H]2CC[C@H]3[C@@H]4C[C@H]5O[C@]56[C@@H](O)C=CC(=O)[C@]6(C)[C@H]4CC[C@]23C)C1 [WITHAFERIN A]
Activity (PC-3 [1]): inactive
Activity (PC-3 [2]): Active
Activity (PC-3 [3]): Active
Activity (PC-3 [4]): Active
Activity (PC-3 [5]): Active
Activity (PC-3 [9]): Active
Activity (PC-3 [10]): Active
Activity (PC-3 [11]): Active
Activity (PC-3 [14]): Active
Activity (DU-145 [15]): 36.75%
Activity (PC-3 [16]): Active
Activity (DU-145 [18]): Active
growth inhibition (GI) (PC-3 [20]): Dose-dependent effect
Activity (PC-3 [22]): Active
Activity (PC-3 [24]): Active
Activity (PC-3 [25]): 60.7%
Activity (PC-3 [26]): Active
Activity (PC-3 [27]): 62.7%
Activity (DU-145 [28]): 24.75%
growth inhibition (GI) (DU-145 [29]): Dose-dependent effect
